STAT3 activator – STAT3 signaling activation; activation (% of control), % at 5.6 µM; U3A cells, IL-6 STAT3-luciferase reporter, luminescence; 100% = signal with IL-6 EC80 alone; 190,000 tested, 0.91% active;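 active = activation above the screen-wide mean of compound activation plus 3 SD, cut at about 130% in these data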
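Test system: human U3A cells carrying STAT3-luciferase construct; control set: IL-6-only wells as 100% reference; timing: compound pre-incubation 1 h before IL-6, then 6 h stimulation at 37 °C; also added: IL-6 stimulus at 33 ng/mL final; evaluation: % activation versus median of IL-6-stimulated wells; detection: reporter luminescence signal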
HSF1 inh – HSF1 inhibition; NIH3T3-HGL HSE-luciferase, MG132-induced, luminescence 8 h; stronger effect = lower value; activity change, negative = inhibition, % at 7.5 µM (by protocol); 300,000 tested, 0.77% active; AID 2098;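 active = more than half of replicate wells show activity change below -50%, luminescence cut by over half; inconclusive = some wells, but at most half, below -50%; inactive = no replicate well below -50%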;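 note: luciferase reports HSF-1 transcriptional activity via heat shock element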
Hsp70 act – switches on Hsp70 transcription | 200,000 tested, 0.04% active | activation, % at 10 µM | HeLa Hsp70 promoter luciferase reporter, luminescence; scaled: vehicle 0, proteasome-inhibitor control 100% | AID 1203;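 active = activation above the mean across all tested compounds plus 3 SD, cutoff set per campaign, cut at about 5.5% in these data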
PolyA inh – yeast polyadenylation inhibition; S. cerevisiae SKY197-pL101 polyadenylation reporter, beta-gal luminescence; efflux-impaired pdr1/pdr3 knockout yeast; score 100 = 6 SD above DMSO; activity score, % at 12 µM; 300,000 tested, 0.02% active; AID 1875;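 active = lowest replicate activity score at least 50, where 100 means six control SD above control mean; inconclusive = lowest score under 50 but half or more replicates reach 50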;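 note: yeast exposed to compound for 9 h at 30 °C; higher score means more reporter readthrough which indicates perturbed polyadenylation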
AHR activator – human AHR activation. activation, % at 5 µM. AHR-responsive luciferase reporter cells, luminescence. 320,000 tested, 2.5% active; in the data active = activation above about 47%
PERK inh – inhibitors of human PERK kinase; Q9NZJ5; CHO PERK-DD fusion, SEAP luminescence translation reporter; inhibition, % at 5.6 µM; 220,000 tested, 0.17% active; AID 1416;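 active = inhibition above the mean inhibition of all tested compounds plus 3 SD, set separately per screening campaign, cut at about 2.9% in these data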;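 note: PERK kinase domain activated by AP20187 dimerizer at 100 nM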
Target sequence (Q9NZJ5 whole entry, looked up, the tested form may be a part): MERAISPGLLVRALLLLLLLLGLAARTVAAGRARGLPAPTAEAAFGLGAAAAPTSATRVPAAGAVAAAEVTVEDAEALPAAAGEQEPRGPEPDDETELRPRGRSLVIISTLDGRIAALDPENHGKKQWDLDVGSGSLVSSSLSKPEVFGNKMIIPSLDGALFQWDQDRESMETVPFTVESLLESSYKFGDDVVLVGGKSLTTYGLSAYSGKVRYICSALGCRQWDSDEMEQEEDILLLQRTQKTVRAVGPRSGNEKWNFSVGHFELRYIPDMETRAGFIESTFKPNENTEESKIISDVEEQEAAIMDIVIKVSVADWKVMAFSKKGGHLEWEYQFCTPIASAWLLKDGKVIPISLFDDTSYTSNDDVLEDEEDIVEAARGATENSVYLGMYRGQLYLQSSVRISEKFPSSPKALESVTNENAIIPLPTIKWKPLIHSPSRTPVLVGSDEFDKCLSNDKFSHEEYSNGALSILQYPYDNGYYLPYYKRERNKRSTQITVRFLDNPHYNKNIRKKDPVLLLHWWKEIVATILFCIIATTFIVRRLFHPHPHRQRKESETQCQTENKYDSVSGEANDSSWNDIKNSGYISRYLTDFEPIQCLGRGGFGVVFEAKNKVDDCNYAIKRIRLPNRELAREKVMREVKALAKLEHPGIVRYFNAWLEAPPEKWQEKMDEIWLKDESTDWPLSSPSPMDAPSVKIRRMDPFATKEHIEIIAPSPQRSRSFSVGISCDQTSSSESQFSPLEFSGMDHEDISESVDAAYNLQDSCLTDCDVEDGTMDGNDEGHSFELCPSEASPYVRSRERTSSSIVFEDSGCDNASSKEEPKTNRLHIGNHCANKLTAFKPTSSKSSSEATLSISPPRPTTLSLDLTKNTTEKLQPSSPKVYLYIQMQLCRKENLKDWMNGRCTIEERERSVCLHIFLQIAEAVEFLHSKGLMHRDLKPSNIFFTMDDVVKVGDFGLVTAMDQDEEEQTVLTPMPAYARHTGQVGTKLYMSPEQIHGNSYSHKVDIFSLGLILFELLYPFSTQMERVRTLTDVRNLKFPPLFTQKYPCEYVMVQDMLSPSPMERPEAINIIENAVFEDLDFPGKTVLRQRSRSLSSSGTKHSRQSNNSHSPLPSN
Each line names hits and unclear results; the compound was inactive in the other large screens. A selection: hits, their analogues and other compounds. The true share with any hit is near 3.6%.

CC(NC(=O)c1cnccn1)c1ccc(S(N)(=O)=O)cc1 (configuration not stated)	none (no result: STAT3 activator, Hsp70 act)
COc1ccc(C(=O)N2CCN=C2SCc2cccnc2)cc1OC	HSF1 inh -66
COC(=O)N=Nc1c(O)[nH]c2ccc(Br)cc12	AHR activator 70 (no result: STAT3 activator, Hsp70 act)
CCOC(=O)c1ccc(Nc2ncnc3ccc(C)cc23)cc1	none
COc1ccc(CNc2ncc(-c3ccc(F)cc3)n2C)c2ccccc12	AHR activator 61 (no result: STAT3 activator, Hsp70 act, PERK inh)
COc1cccc(CNC(=O)c2cc(=O)[nH]c3ccc(S(=O)(=O)N4CCOCC4)cc23)c1	none (no result: STAT3 activator, HSF1 inh, Hsp70 act, PolyA inh, PERK inh)
O=C(CN1CCN(c2ccc(F)cc2)CC1)Nc1ccccc1C(=O)NCCc1ccccc1	none (no result: STAT3 activator, HSF1 inh, Hsp70 act, PolyA inh, PERK inh)
Cc1c(/C(O)=C2/C(=O)C(=O)N(Cc3cccnc3)C2c2cccs2)cnn1-c1ccccc1 (configuration not stated)	HSF1 inh -64
Clc1ccc(-c2ccnc(-n3cccc3)n2)s1	AHR activator 53
Oc1ccccc1-n1nc2ccc3nonc3c2n1	AHR activator 76 (no result: STAT3 activator, Hsp70 act)
C/C(=N\NC(=S)Nc1cc(S(=O)(=O)N2CCOCC2)ccc1Cl)c1ccccc1F	none
O/N=C/c1cn(-c2ccccc2)nc1-c1cccnc1	AHR activator 51
Cc1ccc(NC(=O)c2cc([N+](=O)[O-])ccc2NCc2cccnc2)cc1Cl	AHR activator 50.8
COC(=O)c1ccc(OCCOc2ccc(C(=O)OC)cc2)cc1	PERK inh 3.5
COCc1cc(C)nc(OCC(=O)N/N=C/c2ccc(OC)c(OC)c2)c1C#N	AHR activator 63.1
COc1ccc(-c2sc3ccc(N4CCOCC4)cc3c2C#CC(C)(C)O)cc1	AHR activator 48.8 (no result: STAT3 activator, HSF1 inh, Hsp70 act, PolyA inh, PERK inh)
C=CCOc1ccc(/C=C2\SC(N3CCCCC3)=NC2=O)cc1	none (no result: STAT3 activator, Hsp70 act, PERK inh)
O=C(O)COc1ccccc1/C=N/NC(=O)c1cc(-c2ccc(Cl)cc2)nc2ccccc12	AHR activator 64 (no result: STAT3 activator, Hsp70 act)
O=C1c2ccccc2C(=O)N1CCCCn1c(=O)oc2ccccc21	none
CCN(C(=O)COC(=O)CC1CCCCC1)c1c(N)n(Cc2ccccc2)c(=O)[nH]c1=O	none (no result: STAT3 activator, HSF1 inh, Hsp70 act, PolyA inh, PERK inh)
CCOC(=O)N1CCN(S(=O)(=O)c2ccc3c(c2)OCC(=O)N3)CC1	HSF1 inh -52
NC(=O)c1ccc(NCCc2ccccc2)c([N+](=O)[O-])c1	none
COc1ccc(OCC(=O)N/N=C/C2CC=CCC2)cc1 (configuration not stated)	none (no result: PolyA inh)
CC(=O)NC(NC(=S)Nc1cccc(Br)c1)C(Cl)(Cl)Cl (configuration not stated)	none (no result: STAT3 activator, Hsp70 act)
COCCN(C(=O)c1ccccc1OC)c1nnc(C)s1	STAT3 activator 134
O=C(Cn1c(=O)oc2cc(S(=O)(=O)N3CCCCC3)ccc21)N1CCCCC1	none (no result: STAT3 activator, Hsp70 act, PERK inh)
CCCn1c(=O)c2c(nc3n2CCCN3CCc2ccccc2)n(C)c1=O	none (no result: STAT3 activator, Hsp70 act, PERK inh)
CC(C(=O)NC1CC(C)(C)NC(C)(C)C1)c1ccc([N+](=O)[O-])cc1 (configuration not stated)	HSF1 inh -59
O=C(Nc1ccccc1)c1cccc2c(Br)cccc12	AHR activator 57.2 (no result: STAT3 activator, Hsp70 act, PERK inh)
CCCCNC(=O)C(c1ccc(OCC(=O)OC)c(C(=O)OC)c1)N(CCc1c[nH]c2ccccc12)C(=O)CCCCCN1C(=O)NC(c2ccc(-c3ccccc3)cc2)C(C(=O)OCc2ccccc2)=C1C (configuration not stated)	HSF1 inh -80 (no result: STAT3 activator, Hsp70 act, AHR activator, PERK inh)
COc1cc(C(=O)Nc2ccc3c(c2)OCO3)c([N+](=O)[O-])cc1OC	AHR activator 59 (no result: STAT3 activator, Hsp70 act, PERK inh)
CC1(C)Oc2ccc(C(=O)NC3CC3)cc2N(CC(=O)N2CCOCC2)C1=O	AHR activator 74
Cc1noc(-c2ccc(C(F)(F)F)cc2)c1NC(=O)Nc1ccc(Cl)cc1	none (no result: STAT3 activator, Hsp70 act)
Cc1cc(N/N=C/c2ccc(O)c(C)c2O)nc(-c2ccccc2O)n1	HSF1 inh -59.2
Cc1ccc(-n2nc(C)c3c2OC(N)=C(C#N)C3c2ccccc2F)cc1 (configuration not stated)	STAT3 activator 146, AHR activator 66
CCOc1ccccc1NC(=O)n1ncc2c(C)cccc21	AHR activator 48 (no result: STAT3 activator, Hsp70 act, PERK inh)
Cc1nnc(N/N=C/c2ccccc2O)n1N	AHR activator 48
C(#Cc1ccc2c(c1)COc1c3ccccc3nn1-2)c1ccccc1	none (no result: STAT3 activator, Hsp70 act, PERK inh)
Cc1cc(OCC(=O)NCc2cccnc2)c2c(C)c(C)c(=O)oc2c1	none (no result: STAT3 activator, Hsp70 act, PERK inh)
Cc1c(Br)cccc1NC(=O)c1sccc1-n1cccc1	none (no result: AHR activator)
CCOc1ccc(NC(=O)CC(NCc2ccccn2)C(=O)O)cc1 (configuration not stated)	none
N#CCC(=O)Nc1ccc(C(F)(F)F)cc1N1CCOCC1	PolyA inh inconclusive
CSc1nnc(NC(=O)c2ccc3c(c2)OCO3)s1	none (no result: STAT3 activator, Hsp70 act, PERK inh)
Cc1ccccc1NC(=O)COC(=O)CCc1nc2ccccc2c(=O)[nH]1	none
Oc1ccc(CN2CCCc3ccccc32)c2cccnc12	HSF1 inh -69
CC1CCN(C(=O)Cn2c(=O)n(Cc3ccc4c(c3)OCO4)c(=O)c3ccccc32)CC1	none
O=C(N/N=C/c1ccccn1)c1cc(-c2ccc(Cl)cc2)nc2ccccc12	AHR activator 50
COc1cccc(-c2cccc(NC(=O)C3CCN(CC4CCOC4)CC3)c2)c1 (configuration not stated)	none (no result: STAT3 activator, Hsp70 act, PERK inh)
Cc1ccc(NC(=O)c2cc(=O)[nH]c3ccccc23)cc1C	none (no result: STAT3 activator, Hsp70 act, AHR activator, PERK inh)
O=C(Nc1ccc(Cl)c([N+](=O)[O-])c1)c1cnccn1	AHR activator 70
COc1ccc(C(=O)Nc2nnc(Cc3cccs3)s2)cc1OC	AHR activator 77.7
Cn1c(C(=O)NCC2CCCO2)cc2c(=O)n(C)c3ccccc3c21 (configuration not stated)	AHR activator 49
COc1cc(NC(=O)c2cccc(F)c2)cc(OC)c1OC	AHR activator 63
Brc1ccccc1-c1nnc2sc(-c3ccc4c(c3)OCCO4)nn12	none
C/C(=N/NC(=O)CNC(=O)c1ccccn1)c1ccc([N+](=O)[O-])cc1	HSF1 inh -81
COc1ccc(NS(=O)(=O)c2csc(C(=O)N3CCCC3)c2)c(OC)c1	none (no result: STAT3 activator, Hsp70 act, PERK inh)
Cc1ccc(C(=O)N/C(=C\c2ccc(-c3ccccc3[N+](=O)[O-])o2)C(=O)NCCN(C)C)cc1	AHR activator 52 (no result: STAT3 activator, Hsp70 act, PERK inh)
C#CCSc1nc(-c2ccccc2)cc(C(F)(F)F)c1C#N	AHR activator 64
CC1CN(C(=O)c2ccc(Br)c(S(=O)(=O)N3CCOCC3)c2)CC(C)O1 (configuration not stated)	none (no result: STAT3 activator, HSF1 inh, Hsp70 act, PolyA inh, PERK inh)
Cc1c(C(=O)Nc2ccc3c(c2)OCCO3)cnn1C	HSF1 inh -61 (no result: STAT3 activator, Hsp70 act, PERK inh)
CC(=O)N(/N=C/c1cccc(C)c1)c1nc(-c2ccc(Br)cc2)cs1	AHR activator 78
O=C(CCSc1ccc(F)cc1)NNC(=O)c1ccc([N+](=O)[O-])cc1	none (no result: STAT3 activator, HSF1 inh, Hsp70 act, PolyA inh, PERK inh)

Source: PubChem BioAssay
